# The list is not random: actives were taken first. Their share in the collection is about 1.9%.
# PLC-beta3 inh = inhibitors of human phospholipase C beta3; Purified PLC-beta3, fluorogenic substrate, fluorescence; inhibition, % at 12.2 µM; 370,000 compounds, 0.18% hits; AID 720704; in the data active = inhibition above about 11%;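 also: 0% = median of compound wells on plate and 100% = full blocker control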
# HGIII-sPLA2 inh = Blocks human group III sPLA2 activity | Q9NZ20 | 370,000 compounds, 0.56% hits | QFRET BODIPY PC-A2 liposome hydrolysis, fluorescence | inhibition, % at 12.2 µM | AID 743126;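 active = inhibition above mean plus 3 SD of compounds lying within the high and low control bounds, cut at about 19% in these data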;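 also: 0% = median of test compound wells and 100% = no enzyme DMSO wells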
# PLCg1 inh = blocks human PLC-gamma1 enzyme activity | 370,000 compounds, 0.84% hits | inhibition, % at 12.2 µM | P19174 | purified PLC-gamma1, fluorogenic substrate, fluorescence | AID 720700; in the data active = inhibition above about 9.5%
# TbMetRS inhib = blocks T. brucei methionyl-tRNA synthetase activity | purified T. brucei MetRS, ATP depletion, Kinase-Glo luminescence | 360,000 compounds, 0.4% hits | inhibition, % at 11.9 µM;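 active = inhibition above a per-plate cutoff of the control wells' mean inhibition plus 3 SD, cut at about 5.5% in these data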;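 also: 0% = DMSO wells median and 100% = median of wells with control inhibitor compound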
#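 Test system – parasite MetRS enzyme · Reagent – substrates ATP, L-methionine and bulk Escherichia coli tRNA · Doses – 11.9 µM compound single dose, 0.9% DMSO · Times – 15 min enzyme-compound preincubation, 2 h reaction, 10 min detection, 25 °C · Signal – Kinase-Glo luminescence, ATP depletion format · Controls – DMSO-only wells as low control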
# hGIII sPLA2 conf = human GIII-sPLA2 inhibition, confirmation; 2,000 compounds, 34% hits; inhibition, % at 12.2 µM; shares compounds with HGIII-sPLA2 inh; recombinant hGIII-sPLA2, BODIPY PC-A2 QFRET fluorescence;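 active = mean inhibition across triplicates above the hit cutoff set in the earlier primary screen, cut at about 19% in these data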;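 also: 0% = enzyme with DMSO and 100% = DMSO wells lacking enzyme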
# 535nm interf = 535nm fluorescence interference, HGIII-sPLA2 counter-screen | shares compounds with HGIII-sPLA2 inh | BODIPY FL product fluorescence interference, QFRET | inhibition, % at 12.2 µM | 2,000 compounds, 8.5% hits | AID 743282;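 active = average inhibition above the solvent-only control mean plus 3 SD, cut at about 6% in these data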;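 also: 0% = DMSO with substrate plus product and 100% = DMSO with substrate alone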
# BODIPY interf DR = counter-screen for HGIII-sPLA2 inhibitors: 535nm fluorescence interference, dose response. IC50, µM. BODIPY FL product fluorescence interference, cell-free. shares compounds with HGIII-sPLA2 inh. AID 743455. 240 tested, under 10 active;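 active = IC50 at or below 10 µM; inactive = IC50 above 10 µM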
# The depositor's hits bear a star; i = inactive; / = not tested or not shown.
SMILES,PLC-beta3 inh,HGIII-sPLA2 inh,PLCg1 inh,TbMetRS inhib,hGIII sPLA2 conf,535nm interf,others
CN=c1scc(-c2ccccc2F)n1/N=C/c1ccc[nH]1,-31,35*,-27,-1,29*,3,BODIPY interf DR=>122
C#CCN1C(=O)[C@@](O)(c2cccn2C)c2cc(F)ccc21,0,5,7,/,/,/,
Cc1ccc(NC(=S)c2nc3ccccc3[nH]2)cc1,6,14,5,-2,/,/,
O=C(COc1ccc(Br)cc1Cl)NC1CCCCC1,-1,1,0,0,/,/,
OC(c1ccccc1)(c1ccccc1)C1CCN(CCCOc2ccc(Br)cc2)CC1,4,-12,4,/,/,/,
COc1cc(N(C)C)ccc1C=c1c2ccccc2n2c1cc(-c1ccccc1)[n+]2C,-23,45*,-14,0,52*,-19,BODIPY interf DR=>122
CCCNC(=O)C1(O)c2cc(Br)ccc2NC(=O)N1c1ccc(Cl)cc1 (stereo not given),-3,-2,1,1,/,/,
O=C1N(Cc2cccc(Cl)c2)C[C@@H]2C[C@@H](c3cccc4ncccc34)N3CCC[C@@]123,-6,-9,-1,0,/,/,
Cc1ccc(C(C)C)c(OCCNCc2ccccc2)c1,2,0,3,-1,/,/,
CCOC(=O)CNC(=O)CCCCCC(=O)NCC(=O)OCC,0,4,-2,-1,/,/,
COc1ccc([C@H]2OC(=O)C[C@@H]2C(=O)N2CCCCC2)cc1OC,0,0,0,/,/,/,
CCn1c(-c2cc3c(C(F)(F)F)nn(C)c3s2)n[nH]c1=S,-325,20*,-272,0,34*,1,BODIPY interf DR=>122
C#CCNC(=O)C[C@H]1C[C@@]2(C(=O)OC)C(=C[C@H](C3CCCC3)O[C@@H]2C)N(Cc2ccc(Cl)cc2Cl)C1=O,2,-7,3,/,/,/,
CCCCOc1ccc(C(C)NC(=O)C2CCCN(S(=O)(=O)CCC)C2)cc1 (stereo not given),1,20*,7,0,-4,-19,
NC(c1csc(NC(=O)c2cccc(OC(F)(F)F)c2)n1)c1ccccc1Cl (stereo not given),-10,37*,-2,0,25*,0,
CCCCn1c(=O)nc2n(-c3ccc(Cl)cc3)c3ccccc3cc-2c1=O,-55,25*,-41,-1,0,-8,
COc1cccc(C=NNC(=S)NC2CC3CCC2C3)c1O (stereo not given),-284,26*,-204,/,31*,7.8*,
COC(=O)c1ccc(NC(=O)CNCc2ccncc2)cc1,-1,21*,-4,0,3,-5,
C#CC[N+](C)(C)CCCCCCCCCCCC,2,23*,8,0,-6,-33,
COC(=O)C1CN(Cc2ccc(Cl)cc2)CCS(=O)(=O)N1Cc1cn(Cc2ccc(C)cc2)nn1 (stereo not given),2,-15,-1,/,/,/,
O=C(C1CC1)C1(C(=O)N2CCOCC2)CC(c2ccccn2)=NO1 (stereo not given),2,12,5,/,/,/,
Cc1ccc(NC(=S)NNC(=O)CSc2nnc(-c3ccc(Cl)cc3)n2C2CCCCC2)cc1,2,23*,1,0,30*,-8,BODIPY interf DR=>122
CCCP(=O)(CCC)CCP(=O)(c1ccccc1)c1ccccc1,0,20*,-1,0,4,-11,
COc1ccc(C(=O)CN2C(=O)NC3(CCCc4ccccc43)C2=O)cc1OC (stereo not given),0,0,5,-1,/,/,
CCN(Cc1ccccc1)C(=O)C1CCCN(c2ncccn2)C1 (stereo not given),-8,1,-9,/,/,/,
O=C(NCC1CCCCC1)c1cccc([N+](=O)[O-])c1,0,16,2,0,/,/,
CCN(CC)c1ccc(-c2n[nH]c(=S)n2-c2ccccc2)cc1,-64,20*,-53,0,44*,5,BODIPY interf DR=>122
CC(=O)c1c(C)nc2sc3c(=N)n(N)cnc3c2c1-c1ccc(Cl)cc1,-15,30*,-9,0,4,-9,
Oc1c(C(Nc2ccccn2)c2cccnc2)cc(Cl)c2cccnc12 (stereo not given),-20,22*,-17,-1,22*,-12,
COc1cccc(-n2c(SCc3cc(=O)oc4cc(O)c(O)cc34)nc3ccccc3c2=O)c1,-223,20*,-209,1,10,-5,

# Compound activity from PubChem.
